ChEMBL document CHEMBL2311523, “Identification of novel chromenone derivatives as interleukin-5 inhibitors” (Eur J Med Chem, 2013)

Biological target: T1, Interleukin-5 (Mus musculus) (UniProt P04401)
T1 sequence (whole entry): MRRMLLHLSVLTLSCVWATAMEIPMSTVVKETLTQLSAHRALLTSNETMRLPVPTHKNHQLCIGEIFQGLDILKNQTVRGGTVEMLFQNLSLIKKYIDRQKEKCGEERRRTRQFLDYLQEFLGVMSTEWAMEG
Experiment: Inhibition of IL-5 in mouse pro-B Y16 cells at 30 uM after 48 hrs by WST1 assay
Type: cell-based
Summary of the method: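 IL-5-dependent mouse pro-B Y16 cells were stimulated with 3 units/mL mIL-5 and incubated 48 h with or without compound. Cell metabolism was read by WST-1 tetrazolium reduction as an index of IL-5-driven proliferation.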

SMILES	inhibition
CC(C)(C)c1ccc(C(=O)/C=C/c2coc3cccc(OCC4CCCCC4)c3c2=O)cc1	99.2%
COc1cccc2occ(/C=C/C(=O)c3ccc(O)cc3)c(=O)c12	32.3%
COc1cccc2occ(/C=C/C(O)c3ccc(O)cc3)c(=O)c12 (racemic)	21.3%
N#Cc1ccc(C(=O)/C=C/c2coc3cccc(OCC4CCCCC4)c3c2=O)cc1	9.2%
O=c1c(/C=C/C(O)c2ccc(O)cc2)coc2cccc(OCC3CCCCC3)c12 (racemic)	92.7%
O=c1c(/C=C/C(O)c2ccc(F)cc2)coc2cccc(OCC3CCCCC3)c12 (racemic)	93.2%
Cc1ccc(C(O)/C=C/c2coc3cccc(OCC4CCCCC4)c3c2=O)cc1 (racemic)	93.2%
O=C(/C=C/c1coc2cccc(OCC3CCCCC3)c2c1=O)c1ccc(Cl)cc1	46.3%
O=C(/C=C/c1coc2cccc(OCC3CCCCC3)c2c1=O)c1ccc(C(F)(F)F)cc1	42.7%
CC(C)(C)c1ccc(C(O)/C=C/c2coc3cccc(OCC4CCCCC4)c3c2=O)cc1 (racemic)	15.7%
CC(C)COc1cccc2occ(/C=C/C(O)c3ccc(O)cc3)c(=O)c12 (racemic)	20.6%

The next lines start with the values.

inhibition	SMILES
92.7%	O=c1c(/C=C/C(O)c2ccc(C(F)(F)F)cc2)coc2cccc(OCC3CCCCC3)c12 (racemic)
9.3%	COc1ccc(C(=O)/C=C/c2coc3cccc(OCC4CCCCC4)c3c2=O)cc1
99%	O=C(/C=C/c1coc2cccc(OCC3CCCCC3)c2c1=O)c1ccc(O)cc1
93.9%	O=c1c(/C=C/C(O)c2ccccc2)coc2cccc(OCC3CCCCC3)c12 (racemic)
87.5%	CC(C)COc1cccc2occ(/C=C/C(=O)c3ccc(O)cc3)c(=O)c12
93.8%	O=c1c(/C=C/C(O)c2ccc([N+](=O)[O-])cc2)coc2cccc(OCC3CCCCC3)c12 (racemic)
93.5%	O=c1c(/C=C/C(O)c2ccc(Cl)cc2)coc2cccc(OCC3CCCCC3)c12 (racemic)
93.6%	COc1ccc(C(O)/C=C/c2coc3cccc(OCC4CCCCC4)c3c2=O)cc1 (racemic)
94.4%	N#Cc1ccc(C(O)/C=C/c2coc3cccc(OCC4CCCCC4)c3c2=O)cc1 (racemic)
17.2%	O=C(/C=C/c1coc2cccc(OCC3CCCCC3)c2c1=O)c1ccccc1
15.4%	O=C(/C=C/c1coc2cccc(OCC3CCCCC3)c2c1=O)c1ccc(F)cc1
11.8%	O=C(/C=C/c1coc2cccc(OCC3CCCCC3)c2c1=O)c1ccc([N+](=O)[O-])cc1
57.5%	Cc1ccc(C(=O)/C=C/c2coc3cccc(OCC4CCCCC4)c3c2=O)cc1

Biological target: not listed separately
Experiment: Inhibition of IL-5 in mouse pro-B Y16 cells after 48 hrs by WST1 assay

IC50	SMILES
5.8 µM	O=c1c(-c2ccc(O)cc2)coc2cccc(OCC3CCCCC3)c12
